In assay [1] the target is T1, Adrenergic receptor alpha-2 (Rattus norvegicus, UniProt P22086+P19328+P22909).
T1 sequence (P22086 whole entry): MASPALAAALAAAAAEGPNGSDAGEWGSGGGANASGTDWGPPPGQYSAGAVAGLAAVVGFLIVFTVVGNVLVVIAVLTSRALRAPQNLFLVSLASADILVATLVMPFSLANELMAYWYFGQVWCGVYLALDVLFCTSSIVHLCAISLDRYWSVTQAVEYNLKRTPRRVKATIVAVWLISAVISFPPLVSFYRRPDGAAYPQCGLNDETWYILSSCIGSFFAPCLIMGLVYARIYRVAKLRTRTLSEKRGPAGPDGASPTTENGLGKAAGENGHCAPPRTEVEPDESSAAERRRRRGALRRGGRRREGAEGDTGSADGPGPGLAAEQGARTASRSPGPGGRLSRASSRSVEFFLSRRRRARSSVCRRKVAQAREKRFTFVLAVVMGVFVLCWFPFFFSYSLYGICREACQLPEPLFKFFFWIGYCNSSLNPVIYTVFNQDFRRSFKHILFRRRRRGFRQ
T1 sequence (P19328 whole entry): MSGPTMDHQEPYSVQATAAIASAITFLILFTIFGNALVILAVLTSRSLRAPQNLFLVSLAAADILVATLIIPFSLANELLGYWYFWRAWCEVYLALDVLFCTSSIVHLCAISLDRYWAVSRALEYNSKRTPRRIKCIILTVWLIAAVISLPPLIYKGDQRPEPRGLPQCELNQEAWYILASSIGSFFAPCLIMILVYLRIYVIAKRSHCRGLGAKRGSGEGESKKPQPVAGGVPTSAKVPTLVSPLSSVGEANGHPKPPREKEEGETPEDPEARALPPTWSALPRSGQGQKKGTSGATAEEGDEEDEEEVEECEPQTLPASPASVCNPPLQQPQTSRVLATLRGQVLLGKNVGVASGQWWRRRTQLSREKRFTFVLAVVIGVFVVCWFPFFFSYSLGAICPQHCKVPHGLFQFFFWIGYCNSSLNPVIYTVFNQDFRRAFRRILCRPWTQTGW
T1 sequence (P22909 whole entry): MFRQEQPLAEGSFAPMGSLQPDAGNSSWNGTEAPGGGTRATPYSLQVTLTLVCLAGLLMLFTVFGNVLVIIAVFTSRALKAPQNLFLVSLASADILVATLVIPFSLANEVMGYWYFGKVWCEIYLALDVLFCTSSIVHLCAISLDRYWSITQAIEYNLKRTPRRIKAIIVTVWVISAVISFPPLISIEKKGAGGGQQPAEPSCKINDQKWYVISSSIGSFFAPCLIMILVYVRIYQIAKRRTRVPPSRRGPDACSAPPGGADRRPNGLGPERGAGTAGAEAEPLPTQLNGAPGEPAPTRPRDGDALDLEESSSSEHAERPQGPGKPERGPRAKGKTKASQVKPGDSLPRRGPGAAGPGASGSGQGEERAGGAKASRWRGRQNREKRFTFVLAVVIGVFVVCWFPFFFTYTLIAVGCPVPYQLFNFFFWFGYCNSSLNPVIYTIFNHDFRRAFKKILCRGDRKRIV
Put plainly: Alpha-2 adrenergic receptor antagonistic activity in rat vas deferens vs clonidine. Format: functional, tissue-based.

Assay [2] deals with T1, Adrenergic receptor alpha-2. Put plainly: Binding affinity against alpha-2 adrenergic receptor was determined by the displacement of [3H]clonidine from rat brain cortical membranes. Format: cell membranes, Membrane.
The target in assay [3] is T2, Adrenergic receptor alpha-1 (Rattus norvegicus, UniProt P15823+P23944+P43140).
T2 sequence (P15823 whole entry): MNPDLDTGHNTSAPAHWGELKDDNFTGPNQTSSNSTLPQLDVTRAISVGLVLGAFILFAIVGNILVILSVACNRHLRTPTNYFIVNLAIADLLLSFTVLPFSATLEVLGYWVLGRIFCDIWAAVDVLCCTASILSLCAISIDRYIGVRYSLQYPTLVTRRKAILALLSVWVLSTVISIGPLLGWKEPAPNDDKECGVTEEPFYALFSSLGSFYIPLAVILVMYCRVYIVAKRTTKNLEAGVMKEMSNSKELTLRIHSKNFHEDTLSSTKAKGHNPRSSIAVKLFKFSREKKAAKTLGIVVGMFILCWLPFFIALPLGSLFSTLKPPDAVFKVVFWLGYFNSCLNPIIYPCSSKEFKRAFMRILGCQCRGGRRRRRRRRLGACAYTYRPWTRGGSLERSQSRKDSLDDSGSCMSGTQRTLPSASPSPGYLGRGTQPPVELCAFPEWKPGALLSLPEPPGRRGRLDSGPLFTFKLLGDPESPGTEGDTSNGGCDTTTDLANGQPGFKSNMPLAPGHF
T2 sequence (P23944 whole entry): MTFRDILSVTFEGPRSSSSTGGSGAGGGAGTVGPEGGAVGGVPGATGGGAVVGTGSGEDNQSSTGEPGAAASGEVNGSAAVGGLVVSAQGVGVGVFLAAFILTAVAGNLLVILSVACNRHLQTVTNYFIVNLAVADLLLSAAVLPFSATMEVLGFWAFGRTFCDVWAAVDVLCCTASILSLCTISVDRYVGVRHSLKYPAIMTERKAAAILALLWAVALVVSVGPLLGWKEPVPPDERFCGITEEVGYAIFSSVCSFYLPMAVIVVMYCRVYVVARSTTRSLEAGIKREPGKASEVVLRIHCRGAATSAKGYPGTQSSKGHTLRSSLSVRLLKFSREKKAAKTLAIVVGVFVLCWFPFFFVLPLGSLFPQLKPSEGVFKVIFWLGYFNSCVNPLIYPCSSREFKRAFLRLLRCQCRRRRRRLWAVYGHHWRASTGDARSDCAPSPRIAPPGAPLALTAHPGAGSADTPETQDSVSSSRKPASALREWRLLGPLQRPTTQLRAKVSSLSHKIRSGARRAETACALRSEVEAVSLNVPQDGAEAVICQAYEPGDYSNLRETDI
T2 sequence (P43140 whole entry): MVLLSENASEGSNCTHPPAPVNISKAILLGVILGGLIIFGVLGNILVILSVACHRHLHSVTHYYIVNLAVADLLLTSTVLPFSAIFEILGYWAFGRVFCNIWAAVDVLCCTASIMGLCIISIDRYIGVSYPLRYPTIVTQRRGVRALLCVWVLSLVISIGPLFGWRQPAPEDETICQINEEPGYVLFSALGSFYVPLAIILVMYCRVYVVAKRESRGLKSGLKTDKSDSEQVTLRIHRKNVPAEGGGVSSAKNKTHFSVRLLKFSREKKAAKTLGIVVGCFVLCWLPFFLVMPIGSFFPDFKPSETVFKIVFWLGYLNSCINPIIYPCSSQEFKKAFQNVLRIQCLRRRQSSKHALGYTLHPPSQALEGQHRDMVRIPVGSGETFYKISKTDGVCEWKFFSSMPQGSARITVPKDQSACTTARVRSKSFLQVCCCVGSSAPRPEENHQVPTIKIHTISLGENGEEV
Put plainly: Binding affinity against alpha-1 adrenergic receptor was determined by the displacement of [3H]prazosin from rat brain cortical membranes; value ranges from 6.06-7.06. Format: cell membranes, Membrane. The essentials: (§1)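 Rat cortex was homogenized in 50 mM Tris pH 7.7, washed twice by centrifugation at 48000g and resuspended in 150 volumes. […] Nonspecific binding was defined with 10 μM phentolamine. Bound label was counted on filters, in triplicate. IC50 by logit plot, converted to Ki by Cheng-Prusoff.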

In assay [4] the target is T2, Adrenergic receptor alpha-1. Put plainly: The compound was evaluated for the alpha-1 adrenergic receptor antagonistic activity in rat vas deferens vs methoxamine alpha-1 adrenoceptor antagonism. The class given is functional, tissue-based. The essentials:
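Vasa deferentia from Sprague-Dawley rats (180–250 g) mounted at 1 g resting tension in oxygenated Krebs at 31 °C. Methoxamine was the reference α1 agonist. Agonist concentration-effect curves were run without and with at least three antagonist concentrations after 10 min preincubation. Potency was taken from Schild analysis, mean of at least three preparations from separate animals.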

Assay [5] deals with T1, Adrenergic receptor alpha-2. Put plainly: Alpha-2 adrenergic receptor antagonistic activity in rat vas deferens vs clonidin. Format: functional, tissue-based. The essentials:
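Vasa deferentia from Sprague-Dawley rats (180–250 g) mounted between platinum ring electrodes at 1 g resting tension in oxygenated Krebs at 37 °C. Single-pulse electrical stimulation (1 ms, 0.15 Hz, lowest voltage giving maximal contraction).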

The target of assay [6] is T2, Adrenergic receptor alpha-1. Put plainly: Binding affinity against alpha-1 adrenergic receptor was determined by the displacement of [3H]prazosin from rat brain cortical membranes; value ranges from 7.8-34.6. Format: cell membranes, Membrane. The essentials:
as §1

Assay [7] concerns the target T1, Adrenergic receptor alpha-2. Put plainly: The compound was evaluated for the alpha-2 adrenergic receptor agonistic activity in rat vas deferens; the effect was not yohimbine reversible.
Assay [8] concerns the target T2, Adrenergic receptor alpha-1. Put plainly: Binding affinity against alpha-1 adrenergic receptor was determined by the displacement of [3H]prazosin from rat brain cortical membranes; value ranges from 4.6-30.6. The class given is cell membranes, Membrane. The method in brief:
as §1

Assay [9] relates to Mus musculus. Put plainly: Antagonistic activity against clonidine-induced antinociception in mouse after po administration. The class given is functional. The essentials:
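Swiss Webster mice (18–24 g), 10 per treatment. Test compound was given orally in 0.9% NaCl at 10 mL/kg. […] Mice were observed 5–10 min after PPQ, and those writhing at least 3 times were counted as percent reversal.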

Assay [10] concerns the target T1, Adrenergic receptor alpha-2. Put plainly: The compound was evaluated for the alpha-2 adrenergic receptor activity in rat vas deferens. The method in brief: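 Isolated vasa deferentia from Sprague-Dawley rats (180–250 g) mounted between platinum ring electrodes at 1 g resting tension in oxygenated Krebs at 37 °C. Single-pulse electrical stimulation (1 ms, 0.15 Hz, lowest voltage giving maximal contraction); inhibition of twitch contractions gives IC50 for agonists. Mean of at least three experiments, separate animals.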

Structures are written as SMILES.

Take `C=CCN1c2ccccc2CC1C1=NCCN1` (configuration not stated): the pA2 in assay [1] is reported as 9.07; in [4], 8.02. Also, the values for the Ki in [2] and in [3] were 0.47 nM and 6.56 nM, respectively.

Take `CN1c2ccc(F)cc2CC1C1=NCCN1` (configuration not stated): the pA2 in assay [5] is listed as 8.45; in assay [4] it was 8.03. The Ki in assay [2] worked out at 0.91 nM; in assay [6], 16.4 nM.

`COC[C@@]1(C2=NCCN2)Cc2ccccc2N1C`: in assay [2], the inhibition constant Ki amounted to 38 nM. In assay [7], this compound came in with an IC50 of 131 nM.

For the compound `CN1c2ccccc2CC1C1=NCCN1` (configuration not stated), the pA2 in assay [5] was determined as 8.65; in [4] it was 7.75. Further, the Ki was 0.45 nM in assay [2] and 10.5 nM in [8]. This compound also showed an ED50 in assay [9] of 1.3 mg/kg.

The compound `CSC[C@@]1(C2=NCCN2)Cc2ccccc2N1C` yielded an IC50 in assay [10] of 179 nM. This compound also yielded an inhibition constant (Ki) in [2] of 13.2 nM.

For the origin of these results see ChEMBL document CHEMBL1123827, “Alpha 2-adrenergic agonists/antagonists: the synthesis and structure-activity relationships of a series of indolin-2-yl and tetrahydroquinolin-2-yl imidazolines” (J Med Chem, 1987).
